According to ChEMBL document CHEMBL1629614, “Inhibition of methionyl-tRNA synthetase by REP8839 and effects of resistance mutations on enzyme activity” (Antimicrob Agents Chemother, 2009):

Experiments:
[1] = compound: C=C(F)c1sc(CNCCCNc2cc(=O)c3ccccc3[nH]2)c(C)c1Br; experiment: Activity of Staphylococcus aureus MetRS G54A, A64P mutant by ATP:PPi exchange assay in presence of ATP
Outline: (§1)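 Purified S. aureus MetRS (wild type or mutant; E. coli-expressed, ammonium sulfate cut, anion exchange) at 30 nM. ATP:PPi exchange at 30°C in 100 mM Tris-HCl pH 8.0, 5–10 mM Mg acetate, 80 mM KCl, 2.5 mM DTT, [32P]PPi plus cold PPi equal to ATP. Quenched with EDTA over 1–10 min, PEI-cellulose TLC, phosphorimager. Initial velocities versus varied ATP or methionine fit to Michaelis-Menten.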

[2] = compound: C=C(F)c1sc(CNCCCNc2cc(=O)c3ccccc3[nH]2)c(C)c1Br; experiment: Ratio of Kcat to Km for Staphylococcus aureus MetRS G54A A64P mutant in presence of methionine
Outline: (§2)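 Purified recombinant S. aureus MetRS (30 nM) was assayed by ATP:PPi exchange at 30°C in Tris pH 8.0 with Mg acetate, KCl and DTT. [32P]PPi was matched to ATP, and ATP or methionine was varied. Time points from 1 to 10 min were quenched with EDTA, separated by PEI-cellulose TLC and read by phosphorimager. Initial rates were fitted to Michaelis-Menten.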

[3] = compound: C=C(F)c1sc(CNCCCNc2cc(=O)c3ccccc3[nH]2)c(C)c1Br; experiment: Ratio of Kcat to Km for Staphylococcus aureus MetRS G54A A64P mutant in presence of tRNA
Outline: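 Purified recombinant S. aureus MetRS was assayed by tRNA aminoacylation at 30°C for 1 to 7.5 min to obtain initial rates. Buffer was Tris pH 8.0 with Mg acetate, 2.5 mM ATP, KCl, DTT, BSA, [3H]methionine and crude E. coli tRNA. Reactions were EDTA-stopped, and charged tRNA was read by scintillation proximity with polylysine beads at pH 2.0.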

[4] = compound: C=C(F)c1sc(CNCCCNc2cc(=O)c3ccccc3[nH]2)c(C)c1Br; experiment: Ratio of Kcat to Km for Staphylococcus aureus MetRS G54A A64P mutant in presence of ATP; outline: as §2
[5] = compound: C=C(F)c1sc(CNCCCNc2cc(=O)c3ccccc3[nH]2)c(C)c1Br; experiment: Activity of streptococcus aureus MetRS G54A, A64P mutant by scintillation proximity assay in presence of tRNA; details: Staphylococcus aureus
[6] = compound: C=C(F)c1sc(CNCCCNc2cc(=O)c3ccccc3[nH]2)c(C)c1Br; experiment: Activity of Staphylococcus aureus MetRS G54A, A64P mutant by ATP:PPi exchange assay in presence of methionine; outline: as §1

B1: Methionine--tRNA ligase (Staphylococcus aureus subsp. aureus MW2), Q8NY00 G54A,A64P (protein)
chain: MAKETFYITTPIYYPSGNLHIGHAYSTVAGDVIARYKRMQGYDVRYLTGTDEHAQKIQEKAQKPGKTEIEYLDEMIAGIKQLWAKLEISNDDFIRTTEERHKHVVEQVFERLLKQGDIYLGEYEGWYSVPDETYYTESQLVDPQYENGKIIGGKSPDSGHEVELVKEESYFFNISKYTDRLLEFYDQNPDFIQPPSRKNEMINNFIKPGLADLAVSRTSFNWGVHVPSNPKHVVYVWIDALVNYISALGYLSDDESLFNKYWPADIHLMAKEIVRFHSIIWPILLMALDLPLPKKVFAHGWILMKDGKMSKSKGNVVDPNILIDRYGLDATRYYLMRELPFGSDGVFTPEAFVERTNFDLANDLGNLVNRTISMVNKYFDGELPAYQGPLHELDEEMEAMALETVKSYTESMESLQFSVALSTVWKFISRTNKYIDETTPWVLAKDDSQKDMLGNVMAHLVENIRYAAVLLRPFLTHAPKEIFEQLNINNPQFMEFSSLEQYGVLTESIMVTGQPKPIFPRLDSEAEIAYIKESMQPPATEEEKEEIPSKPQIDIKDFDKVEIKAATIINAEHVKKSDKLLKIQVDLDSEQRQIVSGIAKFYTPDDIIGKKVAVVTNLKPAKLMGQKSEGMILSAEKDGVLTLVSLPSAIPNGAVIK
- Km [1]: 760 µM
- kcat/Km [2]: 1000 M⁻¹ s⁻¹
- kcat/Km [3]: 2000 M⁻¹ s⁻¹
- kcat/Km [4]: 1000 M⁻¹ s⁻¹
- Km [5]: 0.57 µM
- kcat [5]: 0.001 s⁻¹
- Km [6]: 1070 µM
- kcat [6]: 1 s⁻¹
